Measured values of several laboratories.
Protocols differ between the studies behind these lines.
BRD2 BD2: Bromodomain-containing protein 2, BD2 (BRD2, Homo sapiens, UniProt P25440)
Melanocortin receptor 3: Melanocortin receptor 3 (Mus musculus, UniProt P33033)
PBRM1 bromodomain: Protein polybromo-1, bromodomain (PBRM1, Homo sapiens, UniProt Q86U86)
ADORA2B: Adenosine receptor A2b (ADORA2B, Homo sapiens, UniProt P29275)

| Structure (SMILES) | target | assay | setting | measurement | value |
| --- | --- | --- | --- | --- | --- |
| Nc1nc2c(ncn2[C@@H]2O[C@H](COP(=O)(O)OP(=O)(O)O)[C@@H](OP(=O)(O)OP(=O)(O)O)[C@H]2O)c(=O)[nH]1 | speC (Escherichia coli, UniProt P21169) | binding, ITC |  | Kd | 1.6 µM |
| Cc1noc(C)c1-c1ccc(-c2nc3cnccn3c2NC(C)(C)C)cc1 | BRD2 BD2 | cell-free assay, competition with immobilised ligand |  | Kd | 0.095 µM |
| N=C(N)NCCC[C@H](NC(=O)[C@@H](N)CC(=O)O)C(=O)N[C@@H](Cc1ccccc1)C(=O)O | Melanocortin receptor 3 | reporter gene, agonist |  | EC50 | > 100 µM |
| Cc1ncsc1-c1ccc(CNC(=O)[C@@H]2C[C@@H](O)CN2C(=O)[C@@H](NC(=O)C2(F)CC2)C(C)(C)C)c(OCCOc2ccc(CN3CCN(c4cc(-c5ccccc5O)nnc4N)CC3)cc2)c1 | PBRM1 bromodomain | binding, SPR |  | Kd | 0.83 µM |
| CCCCN1CCCn2c1nc1c2c(=O)n(CCC)c(=O)n1CCC | ADORA2B | ligand displacement, radioligand | cell membranes | Ki | 1.32 µM |
| Cc1cc2ccccc2n1CCNC(=O)c1ccc(N2CCCCC2)cc1 | Prostaglandin E2 receptor EP2 subtype (PTGER2, Homo sapiens, UniProt P43116) | cAMP, antagonist, TR-FRET |  | Kb | ~0.01 µM |
| COCCOc1ccc(N2CCN(CCn3ncc4c3nc(N)n3nc(-c5ccco5)nc43)CC2)cc1 | ADORA2B | ligand displacement, radioligand | cell membranes | Ki | > 1 µM |
| CCCCN1CCC(COC(=O)c2ccc(N)c(OCF)c2)CC1 | Muscarinic acetylcholine receptor M1 (CHRM1, Homo sapiens, UniProt P11229) | cell-free assay, radioligand |  | Ki | > 10 µM |
| CCCCCN1CCCn2c1nc1c2c(=O)n(C)c(=O)n1C | ADORA2B | ligand displacement, radioligand | cell membranes | Ki | > 10 µM |
| CCCCCCCC/C=C\CCCCCCCC(=O)SCCNC(=O)CCNC(=O)[C@H](O)C(C)(C)COP(=O)(O)OP(=O)(O)OC[C@H]1O[C@@H](n2cnc3c(N)ncnc32)[C@H](O)[C@@H]1OP(=O)(O)O | fadR (Vibrio cholerae, UniProt Q9KQU8) | binding, ITC |  | Kd | 0.006 µM |
| COc1cc(Nc2ncc3c(n2)-c2ccc(Cl)cc2C(c2c(F)cccc2OC)=NC3)ccc1C(=O)O | Tyrosine-protein kinase Tec (TEC, Homo sapiens, UniProt P42680) | binding | lysate | Kd | 9.86 µM |
| CC(=O)N[C@H](C(=O)N1C[C@H](O)C[C@H]1C(=O)NCc1ccc(-c2scnc2C)cc1)C(C)(C)SCCCCCCNC(=O)C[C@@H]1N=C(c2ccc(Cl)cc2)c2c(sc(C)c2C)-n2c(C)nnc21 | BRD2 BD2 | binding, ITC |  | Kd | 0.094 µM |
| CNC(=O)COc1cc2cc(Nc3nc(N4CCC(C(=O)NCCCCCCCNC(=O)C[C@@H]5N=C(c6ccc(Cl)cc6)c6c(sc(C)c6C)-n6c(C)nnc65)CC4)ncc3Cl)cc(OC)c2n(C)c1=O | B-cell lymphoma 6 protein (BCL6, Homo sapiens, UniProt P41182, C67R/C84N/C8Q) | binding, ITC |  | Kd | > 1000 µM |
| N=C(N)NCCC[C@H](NC(=O)[C@H](Cc1ccccc1)NC(=O)[C@@H](N)Cc1cnc[nH]1)C(=O)N[C@@H](Cc1c[nH]c2ccccc12)C(=O)O | Melanocortin receptor 3 | reporter gene, agonist |  | EC50 | > 100 µM |
| CCN1CCCn2c1nc1c2c(=O)n(C)c(=O)n1C | ADORA2B | ligand displacement, radioligand | cell membranes | Ki | > 10 µM |
| N=C(N)NCCC[C@H](NC(=O)[C@H](CC(=O)O)NC(=O)[C@H](Cc1c[nH]c2ccccc12)NC(=O)[C@H](CCCNC(=N)N)NC(=O)[C@H](Cc1ccccc1)NC(=O)[C@@H](N)Cc1c[nH]cn1)C(=O)N[C@@H](Cc1ccccc1)C(=O)O | Melanocortin receptor 3 | reporter gene, agonist |  | EC50 | 6.6 µM |
| CCCN1CCCn2c1nc1c2c(=O)n(C)c(=O)n1C | ADORA2B | ligand displacement, radioligand | cell membranes | Ki | > 10 µM |
| N=C(N)NCCC[C@H](NC(=O)[C@H](CC(=O)O)NC(=O)[C@H](Cc1c[nH]c2ccccc12)NC(=O)[C@H](CCCNC(=N)N)NC(=O)[C@@H](N)Cc1ccccc1)C(=O)N[C@@H](Cc1ccccc1)C(=O)NCC(=O)O | Melanocortin receptor 3 | reporter gene, agonist |  | EC50 | > 100 µM |
| CCNC(=O)[C@H]1O[C@@H](n2cnc3c(N)nc(NN=CC4CCC=CO4)nc32)[C@H](O)[C@@H]1O (stereo partly drawn) | ADORA2B | GTPγS binding, agonist | cell membranes | EC50 | 17.4 µM |
| CSCC[C@H](NC(=O)[C@@H](NC(=O)[C@@H](N)Cc1ccc(O)cc1)C(C)C)C(=O)NCC(=O)N[C@@H](Cc1c[nH]cn1)C(=O)N[C@@H](Cc1ccccc1)C(=O)O | Melanocortin receptor 3 | reporter gene, agonist |  | EC50 | > 100 µM |
| Cc1ncsc1-c1ccc(CNC(=O)[C@@H]2C[C@H](O)CN2C(=O)[C@@H](NC(=O)C2(F)CC2)C(C)(C)C)c(OCCc2ccc(CN3CCN(c4cc(-c5ccccc5O)nnc4N)CC3)cc2)c1 | PBRM1 bromodomain | binding, SPR |  | Kd | 1.2 µM |
| CSCC[C@H](N)C(=O)NCC(=O)N[C@@H](Cc1c[nH]cn1)C(=O)N[C@@H](Cc1ccccc1)C(=O)N[C@@H](CCCNC(=N)N)C(=O)N[C@@H](Cc1c[nH]c2ccccc12)C(=O)N[C@@H](CC(=O)O)C(=O)N[C@@H](CCCNC(=N)N)C(=O)N[C@@H](Cc1ccccc1)C(=O)NCC(=O)O | Melanocortin receptor 3 | reporter gene, agonist |  | EC50 | 0.26 µM |
| CCOc1cc(-c2nncn2C)ccc1Nc1ncc2cc(C)nc(NCC(C)(C)C)c2n1 | Dual serine/threonine and tyrosine protein kinase (DSTYK, Homo sapiens, UniProt Q6XUX3) | binding, competition with immobilised ligand |  | Kd | 0.17 µM |
| CCCCCC(C)N1CCCn2c1nc1c2c(=O)n(C)c(=O)n1C (stereo not drawn) | ADORA2B | ligand displacement, radioligand | cell membranes | Ki | > 10 µM |
| N=C(N)NCCC[C@H](NC(=O)[C@H](CC(=O)O)NC(=O)[C@H](Cc1c[nH]c2ccccc12)NC(=O)[C@@H](N)CCCNC(=N)N)C(=O)N[C@@H](Cc1ccccc1)C(=O)NCC(=O)O | Melanocortin receptor 3 | reporter gene, agonist |  | EC50 | > 100 µM |
| CC(C)CN1CCCn2c1nc1c2c(=O)n(C)c(=O)n1C | ADORA2B | ligand displacement, radioligand | cell membranes | Ki | > 10 µM |
| N=C(N)NCCC[C@H](NC(=O)[C@H](CC(=O)O)NC(=O)[C@@H](N)Cc1c[nH]c2ccccc12)C(=O)N[C@@H](Cc1ccccc1)C(=O)NCC(=O)O | Melanocortin receptor 3 | reporter gene, agonist |  | EC50 | > 100 µM |
